Test results published in ChEMBL document CHEMBL1157326, “Nortriterpenoids from Schisandra lancifolia” (J Nat Prod, 2006).
In brackets after ≈: the same amount, converted by molar mass.

Legend:
[1] = Cytotoxicity against human C8166 cells by MTT method; assay type: cell-based
Procedure, shortened: (§1)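 C8166 cells were used for both assays, with AZT as the positive control. Protection from HIV-1 cytopathic effect gave the EC50, and MTT viability on the same cells, run in parallel, gave the CC50.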

[2] = tested on: Human immunodeficiency virus 1; assay: Antiviral activity against HIV1 3B in human C8166 cells assessed as inhibition of virus-induced cytopathic effect; assay type: functional, organism-based; settings: Human immunodeficiency virus 1, 3B; procedure, shortened: as §1
[3] = Selectivity index, CC50 for human C8166 cells to EC50 for HIV1 3B; assay type: toxicity, cell-based; settings: read-out: Ratio CC50/EC50
Procedure, shortened: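 The ratio is built from a CC50 (MTT viability of C8166 cells) and an EC50 (inhibition of HIV-1 cytopathic effect in C8166 cells), both determined in parallel.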

Row | Structure (SMILES) | CC50 [1] [µg/mL] | EC50 [2] [µg/mL] | selectivity ratio [3]
1 | CC1=C[C@@H]([C@H]2[C@H](C)C(=O)[C@@]3(C)CC[C@]45C[C@]67OC(=O)C[C@H]6OC(C)(C)[C@@H]7C[C@H](O)[C@H]4C(=O)[C@@](O)(O5)[C@@H]23)OC1=O [LANCIFODILACTONE I] | > 200 | 96.4 (≈ 177 µM) | > 2.08
2 | CC(=O)O[C@H]1C[C@H]2C(C)(C)O[C@@H]3CC(=O)O[C@@]32C[C@]23CC[C@]4(C)C(=O)[C@@H](C)[C@H]([C@@H]5C=C(C)C(=O)O5)[C@@H]4[C@](O)(O2)C(=O)[C@H]13 [LANCIFODILACTONE J] | > 200 | 88.3 (≈ 151 µM) | > 2.26
3 | CC1=C[C@@H]([C@H]2[C@H](C)C(=O)[C@@]3(C)CC[C@]45C[C@]67OC(=O)C[C@H]6OC(C)(C)[C@@H]7CC=C4C(=O)[C@@](O)(O5)[C@@H]23)OC1=O [LANCIFODILACTONE K] | > 200 | 78.5 (≈ 149 µM) | > 2.55
4 | C[C@@H]1C(=O)[C@@]2(C)CC[C@]34C[C@]56OC(=O)C[C@H]5OC(C)(C)[C@@H]6C[C@H](O)[C@H]3C(=O)[C@@]3(O[C@H]5[C@H](OC(=O)[C@]5(C)O)[C@@H]1[C@H]32)O4 [LANCIFODILACTONE L] | > 200 | 100 (≈ 178 µM) | > 2
5 | CC1=C2[C@H]3OC(=O)[C@@H](C)[C@H]3O[C@]34O[C@@]5(CC[C@](C)(C1=O)[C@H]23)C[C@]12OC(=O)C[C@H]1OC(C)(C)[C@@H]2C[C@H](O)[C@H]5C4=O [LANCIFODILACTONE M] | > 200 | 76.6 (≈ 141 µM) | > 2.61
6 | C[C@@H]1C(=O)[C@@]2(C)CC[C@]34C[C@]56OC(=O)C[C@H]5OC(C)(C)[C@@H]6CC=C3C(=O)[C@@]3(O[C@H]5[C@H](OC(=O)[C@]5(C)O)[C@@H]1[C@H]32)O4 [LANCIFODILACTONE N] | 186 (≈ 343 µM) | 77.6 (≈ 143 µM) | 2.4
7 | Cc1cn([C@H]2C[C@H](N=[N+]=[N-])[C@@H](CO)O2)c(=O)[nH]c1=O [ZIDOVUDINE] | > 200 | 0.0033 (≈ 0.0123 µM) | > 60600
